Here are results for one compound from ChEMBL document CHEMBL4152279, “Synthesis, cytotoxic evaluation and target identification of thieno[2,3-d]pyrimidine derivatives with a dithiocarbamate side chain at C2 position” (Eur J Med Chem, 2018).

Assay [1] has as its target T1, RNA-binding protein EWS (Homo sapiens) (UniProt Q01844).
T1 sequence (whole entry): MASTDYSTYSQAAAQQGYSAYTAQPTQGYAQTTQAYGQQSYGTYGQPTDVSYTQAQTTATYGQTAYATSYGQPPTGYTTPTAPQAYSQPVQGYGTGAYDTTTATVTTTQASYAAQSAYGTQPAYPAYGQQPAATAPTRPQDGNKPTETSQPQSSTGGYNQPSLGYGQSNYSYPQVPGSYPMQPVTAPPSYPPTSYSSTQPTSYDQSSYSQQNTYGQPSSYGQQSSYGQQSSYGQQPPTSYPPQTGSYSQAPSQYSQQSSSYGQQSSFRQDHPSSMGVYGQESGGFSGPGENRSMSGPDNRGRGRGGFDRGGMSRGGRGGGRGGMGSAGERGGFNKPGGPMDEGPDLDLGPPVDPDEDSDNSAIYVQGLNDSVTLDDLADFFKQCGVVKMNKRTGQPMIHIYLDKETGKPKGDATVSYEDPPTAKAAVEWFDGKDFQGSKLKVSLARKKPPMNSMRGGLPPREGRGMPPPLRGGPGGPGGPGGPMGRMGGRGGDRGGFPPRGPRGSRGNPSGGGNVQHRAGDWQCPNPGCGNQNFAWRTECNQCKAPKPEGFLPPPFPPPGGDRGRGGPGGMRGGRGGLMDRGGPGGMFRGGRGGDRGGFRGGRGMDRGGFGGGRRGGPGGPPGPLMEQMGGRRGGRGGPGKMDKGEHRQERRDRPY
In words: Binding affinity to RNA-binding protein EWS isoform 6 in human A549 cells at 0.15 mM after 4 hrs by HPLC-MS based pull down assay relative to control. The assay is classed as cell-based. In short, it runs like this: (§1)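 A549 lysate in NETN buffer (pH 8.0, 0.5% NP-40) incubated with biotinylated probe (0.15 mM final) 4 h at 4 °C, with biotin or control probe as comparators. Streptavidin Dynabeads 1 h at 4 °C, six NETN washes, proteins eluted by boiling in SDS buffer. After trypsin digestion, identification by LC-MS/MS on Q Exactive HF.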

For assay [2], the system named is A549. Kind of assay: Binding affinity to tubulin alpha-3E in human A549 cells at 0.15 mM after 4 hrs by HPLC-MS based pull down assay relative to control. Type of assay: cell-based. In short, it runs like this: as §1
The subject of assay [3] is A549. Kind of assay: Binding affinity to tubulin beta in human A549 cells at 0.15 mM after 4 hrs by HPLC-MS based pull down assay relative to control. The assay is classed as cell-based. In short, it runs like this:
as §1

Assay [4] concerns the target Tubulin beta-4B chain (Homo sapiens) (UniProt P68371). Kind of assay: Binding affinity to tubulin beta-4B in human A549 cells at 0.15 mM after 4 hrs by HPLC-MS based pull down assay relative to control. Type of assay: cell-based. In short, it runs like this:
as §1

Assay [5] deals with T2, ATP-dependent RNA helicase DDX1 (Homo sapiens) (UniProt Q92499).
T2 sequence (whole entry): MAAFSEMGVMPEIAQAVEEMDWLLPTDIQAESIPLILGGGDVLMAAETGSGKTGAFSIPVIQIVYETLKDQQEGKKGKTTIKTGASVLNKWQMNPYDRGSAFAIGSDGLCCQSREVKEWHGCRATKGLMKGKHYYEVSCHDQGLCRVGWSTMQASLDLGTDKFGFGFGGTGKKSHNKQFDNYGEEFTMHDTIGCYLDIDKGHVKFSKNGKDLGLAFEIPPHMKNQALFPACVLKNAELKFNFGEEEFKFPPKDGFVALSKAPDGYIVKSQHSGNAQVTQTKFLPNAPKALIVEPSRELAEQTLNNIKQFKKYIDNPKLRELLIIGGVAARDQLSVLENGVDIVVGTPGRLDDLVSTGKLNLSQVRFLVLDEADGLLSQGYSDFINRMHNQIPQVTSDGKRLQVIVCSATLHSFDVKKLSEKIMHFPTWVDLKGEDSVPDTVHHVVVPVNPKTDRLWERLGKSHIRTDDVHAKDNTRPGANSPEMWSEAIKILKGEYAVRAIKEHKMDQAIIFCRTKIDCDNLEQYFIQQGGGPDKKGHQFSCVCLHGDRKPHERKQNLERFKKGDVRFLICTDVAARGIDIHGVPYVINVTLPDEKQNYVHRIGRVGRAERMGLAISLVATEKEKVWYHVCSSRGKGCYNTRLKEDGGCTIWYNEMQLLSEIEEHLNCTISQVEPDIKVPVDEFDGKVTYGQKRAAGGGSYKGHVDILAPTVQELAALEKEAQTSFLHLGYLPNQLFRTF
In words: Binding affinity to DDX1 in human A549 cells at 0.15 mM after 4 hrs by HPLC-MS based pull down assay relative to control. Type of assay: cell-based. In short, it runs like this: as §1

In assay [6] the target is Probable ATP-dependent RNA helicase DDX17 (Homo sapiens) (UniProt Q92841). Kind of assay: Binding affinity to DDX17 in human A549 cells at 0.15 mM after 4 hrs by HPLC-MS based pull down assay relative to control. Type of assay: cell-based. In short, it runs like this: as §1
Chain of Probable ATP-dependent RNA helicase DDX17 (Homo sapiens) (Q92841 whole entry, canonical isoform): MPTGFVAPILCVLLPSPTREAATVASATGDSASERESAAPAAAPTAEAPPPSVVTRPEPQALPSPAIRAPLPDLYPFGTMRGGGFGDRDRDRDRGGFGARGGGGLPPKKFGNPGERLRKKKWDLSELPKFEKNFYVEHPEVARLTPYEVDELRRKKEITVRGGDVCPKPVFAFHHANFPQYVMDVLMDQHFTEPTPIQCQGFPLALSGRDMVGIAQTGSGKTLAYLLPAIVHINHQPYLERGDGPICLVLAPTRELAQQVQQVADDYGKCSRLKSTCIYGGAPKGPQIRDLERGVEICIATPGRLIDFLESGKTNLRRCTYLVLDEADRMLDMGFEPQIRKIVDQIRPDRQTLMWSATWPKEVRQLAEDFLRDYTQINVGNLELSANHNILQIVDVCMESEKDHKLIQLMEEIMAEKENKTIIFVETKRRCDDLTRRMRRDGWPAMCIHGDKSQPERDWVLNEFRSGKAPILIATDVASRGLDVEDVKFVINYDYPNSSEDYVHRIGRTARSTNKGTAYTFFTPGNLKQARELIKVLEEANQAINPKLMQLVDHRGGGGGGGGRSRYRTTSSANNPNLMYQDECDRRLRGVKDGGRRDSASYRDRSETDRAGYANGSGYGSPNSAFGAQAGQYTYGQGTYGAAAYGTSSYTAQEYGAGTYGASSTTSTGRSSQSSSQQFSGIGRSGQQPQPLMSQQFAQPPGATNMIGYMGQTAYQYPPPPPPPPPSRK
The target in assay [7] is Ubiquitin carboxyl-terminal hydrolase 10 (Homo sapiens) (UniProt Q14694). Kind of assay: Binding affinity to ubiquitin carboxyl-terminal hydrolase 10 isoform-2 in human A549 cells at 0.15 mM after 4 hrs by HPLC-MS based pull down assay relative to control. Type of assay: cell-based. In short, it runs like this:
as §1

Assay [8] concerns the target Serine/arginine-rich splicing factor 1 (Homo sapiens) (UniProt Q07955). In words: Binding affinity to serine/arginine-rich-splicing factor 1 in human A549 cells at 0.15 mM after 4 hrs by HPLC-MS based pull down assay relative to control. Type of assay: cell-based. In short, it runs like this: as §1
In assay [9] the target is Serine/arginine-rich splicing factor 9 (Homo sapiens) (UniProt Q13242). In words: Binding affinity to serine/arginine-rich-splicing factor 9 in human A549 cells at 0.15 mM after 4 hrs by HPLC-MS based pull down assay relative to control. Type of assay: cell-based. In short, it runs like this: as §1
Chain of Serine/arginine-rich splicing factor 9 (Homo sapiens) (Q13242 whole entry): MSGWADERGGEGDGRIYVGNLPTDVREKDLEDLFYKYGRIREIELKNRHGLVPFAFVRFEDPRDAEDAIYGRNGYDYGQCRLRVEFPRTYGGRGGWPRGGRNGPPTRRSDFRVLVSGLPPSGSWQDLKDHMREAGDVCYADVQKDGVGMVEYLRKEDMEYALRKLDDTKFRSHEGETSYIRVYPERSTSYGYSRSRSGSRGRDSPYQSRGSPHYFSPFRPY
The target in assay [10] is T1, RNA-binding protein EWS (Homo sapiens). In words: Binding affinity to RNA-binding protein EWS in human A549 cells at 0.15 mM after 4 hrs by HPLC-MS based pull down assay relative to control. The assay is classed as cell-based. In short, it runs like this: as §1
The species named for assay [11] is Sus scrofa. Kind of assay: Inhibition of colchicine binding to porcine tubulin treated 2 hrs post colchicine treatment by pull down assay. In short, it runs like this: (§2)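 Porcine neuronal tubulin was preincubated with excess taxol, colchicine, vinblastine or nocodazole for 2 h at 4 °C. Biotinylated probe was then added in NETN buffer, followed by streptavidin Dynabead pull-down for 1 h at 4 °C and six washes. Bound α-tubulin was detected by SDS–PAGE and immunoblot. Three independent experiments.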

For assay [12], the species on record is Sus scrofa. Kind of assay: Inhibition of vinblastine binding to porcine tubulin treated 2 hrs post colchicine treatment by pull down assay. In short, it runs like this:
as §2

Assay [13] is filed under the species Sus scrofa. In words: Inhibition of taxol binding to porcine tubulin treated 2 hrs post colchicine treatment by pull down assay. In short, it runs like this:
as §2

Assay [14] is filed under the species Sus scrofa. Kind of assay: Inhibition of colchicine binding to porcine tubulin preincubated with tubulin followed by colchicine treatment measured after 2 hrs by immunoblot analysis. On the technique in general: In western blotting, separated proteins are transferred to a membrane and probed.
Assay [15] is filed under the species Sus scrofa. In words: Inhibition of vinblastine binding to porcine tubulin preincubated with tubulin followed by vinblastine treatment measured after 2 hrs by immunoblot analysis.
Assay [16] is filed under the species Sus scrofa. Kind of assay: Inhibition of nocodazole binding to porcine tubulin preincubated with tubulin followed by nocodazole treatment measured after 2 hrs by immunoblot analysis.
The species named for assay [17] is Sus scrofa. Kind of assay: Inhibition of taxol binding to porcine tubulin preincubated with tubulin followed by taxol treatment measured after 2 hrs by immunoblot analysis.

Active and inactive are the calls of the source. The calls are words filed in the database; no cut-off is given here.

Chain of Tubulin beta-4B chain (Homo sapiens) (P68371 whole entry): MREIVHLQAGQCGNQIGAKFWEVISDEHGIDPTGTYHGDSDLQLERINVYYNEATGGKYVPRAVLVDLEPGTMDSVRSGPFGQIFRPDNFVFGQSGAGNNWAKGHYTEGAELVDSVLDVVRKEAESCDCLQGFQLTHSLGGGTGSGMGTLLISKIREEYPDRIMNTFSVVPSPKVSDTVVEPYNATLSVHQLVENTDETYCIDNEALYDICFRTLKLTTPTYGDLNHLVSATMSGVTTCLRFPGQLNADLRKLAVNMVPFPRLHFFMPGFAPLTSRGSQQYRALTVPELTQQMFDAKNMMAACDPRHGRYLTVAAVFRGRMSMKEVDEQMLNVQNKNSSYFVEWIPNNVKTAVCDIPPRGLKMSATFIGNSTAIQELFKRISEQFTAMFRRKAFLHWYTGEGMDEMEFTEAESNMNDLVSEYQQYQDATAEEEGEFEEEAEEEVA
Chain of Ubiquitin carboxyl-terminal hydrolase 10 (Homo sapiens) (Q14694 whole entry, canonical isoform): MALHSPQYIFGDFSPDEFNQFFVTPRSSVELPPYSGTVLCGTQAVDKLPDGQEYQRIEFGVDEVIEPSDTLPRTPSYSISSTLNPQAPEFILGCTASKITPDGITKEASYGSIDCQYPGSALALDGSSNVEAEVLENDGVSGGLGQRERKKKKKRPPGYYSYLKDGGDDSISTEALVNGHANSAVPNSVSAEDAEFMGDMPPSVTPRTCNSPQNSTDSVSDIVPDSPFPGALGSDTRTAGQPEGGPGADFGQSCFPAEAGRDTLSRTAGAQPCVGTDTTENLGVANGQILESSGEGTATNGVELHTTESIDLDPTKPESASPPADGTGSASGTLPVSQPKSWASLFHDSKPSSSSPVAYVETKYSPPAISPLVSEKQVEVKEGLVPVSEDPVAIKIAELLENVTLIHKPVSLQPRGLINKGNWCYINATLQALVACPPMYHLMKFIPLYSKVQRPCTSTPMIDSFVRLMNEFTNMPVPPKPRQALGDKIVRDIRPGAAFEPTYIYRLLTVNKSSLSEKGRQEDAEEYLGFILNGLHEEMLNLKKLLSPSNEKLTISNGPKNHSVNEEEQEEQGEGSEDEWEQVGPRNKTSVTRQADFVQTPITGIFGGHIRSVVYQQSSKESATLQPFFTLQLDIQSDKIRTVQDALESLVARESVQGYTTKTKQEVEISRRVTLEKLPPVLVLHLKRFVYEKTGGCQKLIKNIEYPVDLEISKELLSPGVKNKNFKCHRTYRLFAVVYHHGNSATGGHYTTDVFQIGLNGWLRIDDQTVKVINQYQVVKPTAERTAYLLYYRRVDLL
Chain of Serine/arginine-rich splicing factor 1 (Homo sapiens) (Q07955 whole entry): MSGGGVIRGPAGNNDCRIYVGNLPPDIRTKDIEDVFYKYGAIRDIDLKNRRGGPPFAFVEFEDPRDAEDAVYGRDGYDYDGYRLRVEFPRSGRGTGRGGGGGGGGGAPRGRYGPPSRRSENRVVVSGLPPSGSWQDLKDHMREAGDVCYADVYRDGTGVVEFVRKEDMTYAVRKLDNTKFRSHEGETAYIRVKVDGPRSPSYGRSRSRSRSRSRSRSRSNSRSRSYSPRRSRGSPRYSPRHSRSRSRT

For `Cc1cc2c(=O)[nH]c(CSC(=S)N(CCCNC(=O)CCCC[C@@H]3SC[C@@H]4NC(=O)N[C@@H]43)Cc3ccc(C#N)cc3)nc2s1`, the Activity is 40.5% in assay [1]; 15.3% in the assay with A549 [2]; 35.7% with A549 [3]; 34.2% in assay [4]; 38.8% in assay [5]; 52.8% in assay [6]. Besides, the Activity in [7] was 42.8%; in assay [8], 52.2%; in assay [9], 63.8%; in assay [10], 55.8%. Moreover, the inhibition result in the assay listed under Sus scrofa [11], in the assay listed under Sus scrofa [12], in the assay listed under Sus scrofa [14], in the assay listed under Sus scrofa [15] and in the assay listed under Sus scrofa [16] was “Active” throughout. The inhibition entry in the assay listed under Sus scrofa [13] and in the assay listed under Sus scrofa [17] was “inactive” throughout.
